Experimental data reported in ChEMBL document CHEMBL3102784, “Salicylanilide diethyl phosphates: synthesis, antimicrobial activity and cytotoxicity” (Bioorg Med Chem, 2014).
Values after ≈ are worked out from the molar mass of the structure shown. Active and inactive are the calls of the source. The rule behind the calls is not given here.

Assays:
Candida albicans [1] = assay: Antifungal activity against Candida albicans ATCC 44859 after 24 hrs by broth microdilution method; assay type: functional; conditions: ATCC 44859, 24 h
How it was run: (§1)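 Broth microdilution in RPMI 1640 with glutamine, fluconazole as reference. For yeasts, MIC is ≥80% growth reduction (IC80) versus control. For filamentous fungi, the value is expressed as IC50. Readings at 24 and 48 h.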

[2] = system: Mycobacterium tuberculosis; assay: Antimycobacterial activity against Mycobacterium tuberculosis H37Rv My 331/88 after 14 days; assay type: functional; conditions: H37Rv My 331/88, 336 h
How it was run: (§2)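 Micromethod MIC in Šula's semisynthetic medium at 37 °C. Compounds added in DMSO at 1000 down to 0.032 µmol/L. Isoniazid standard in sterile water at 0.5–250 µmol/L. Inocula: H37Rv 10^3, M. avium 10^5, M. kansasii 10^4. Read at 14 and 21 d, plus 7 d for M. kansasii.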

Candida albicans [3] = assay: Antifungal activity against Candida albicans ATCC 44859 after 48 hrs by broth microdilution method; assay type: functional; conditions: ATCC 44859, 48 h; how it was run: as §1
Pichia kudriavzevii [4] = assay: Antifungal activity against Candida krusei E28 after 48 hrs by broth microdilution method; assay type: functional; conditions: E28, 48 h; how it was run: as §1
Staphylococcus aureus [5] = assay: Antibacterial activity against methicillin-resistant Staphylococcus aureus H 5996/08 after 48 hrs by broth microdilution method; assay type: functional; conditions: H 5996/08, 48 h
How it was run: (§3)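 Broth microdilution in Mueller–Hinton broth, compounds dissolved in DMSO, tested over a dilution series from 500 downward. MIC taken as ≥95% growth reduction (IC95) versus drug-free control. Benzylpenicillin comparator. Readings at 24 and 48 h.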

[6] = system: Staphylococcus epidermidis; assay: Antibacterial activity against Staphylococcus epidermidis H 6966/08 after 24 hrs by broth microdilution method; assay type: functional; conditions: H 6966/08, 24 h; how it was run: as §3
Mycobacterium kansasii [7] = assay: Antimycobacterial activity against Mycobacterium kansasii 6509/96 after 14 days; assay type: functional; conditions: 6509/96, 336 h; how it was run: as §2
Mycobacterium kansasii [8] = assay: Antimycobacterial activity against Mycobacterium kansasii My 235/80 after 21 days; assay type: functional; conditions: My 235/80, 504 h; how it was run: as §2
Pichia kudriavzevii [9] = assay: Antifungal activity against Candida krusei E28 after 24 hrs by broth microdilution method; assay type: functional; conditions: E28, 24 h; how it was run: as §1
Nakaseomyces glabratus = assay: Antifungal activity against Candida glabrata 20/I at 500 micromol/L after 24 to 48 hrs by broth microdilution method; assay type: functional, organism-based; how it was run: as §1
Pseudomonas aeruginosa = assay: Antibacterial activity against Pseudomonas aeruginosa CCM 1961 at 500 micromol/L after 24 to 48 hrs by broth microdilution method; assay type: functional, organism-based; how it was run: as §3
[10] = system: Staphylococcus epidermidis; assay: Antibacterial activity against Staphylococcus epidermidis H 6966/08 after 48 hrs by broth microdilution method; assay type: functional; conditions: H 6966/08, 48 h; how it was run: as §3
Lichtheimia corymbifera [11] = assay: Antifungal activity against Absidia corymbifera 272 after 48 hrs by broth microdilution method; assay type: functional; conditions: Lichtheimia corymbifera, 272, 48 h; how it was run: as §1
[12] = system: Mycobacterium tuberculosis; assay: Antimycobacterial activity against Mycobacterium tuberculosis H37Rv My 331/88 after 21 days; assay type: functional; conditions: H37Rv My 331/88, 504 h; how it was run: as §2
Mycobacterium kansasii [13] = assay: Antimycobacterial activity against Mycobacterium kansasii My 235/80 after 14 days; assay type: functional; conditions: My 235/80, 336 h; how it was run: as §2
Mycobacterium kansasii [14] = assay: Antimycobacterial activity against Mycobacterium kansasii 6509/96 after 7 days; assay type: functional; conditions: 6509/96, 168 h; how it was run: as §2
Aspergillus fumigatus [15] = assay: Antifungal activity against Aspergillus fumigatus 231 after 48 hrs by broth microdilution method; assay type: functional; conditions: Aspergillus fumigatus, 231, 48 h; how it was run: as §1
HepG2 = assay: Cytotoxicity against human HepG2 cells after 24 hrs by CellTiter assay; assay type: cell-based; conditions: HepG2, 24 h
How it was run: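 HepG2 cells (passage 27–33) in MEM with 10% FBS, L-glutamine and NEAA, seeded at 1×10^4 per well. Treated next day with compounds at 0.1–100 µM (or 0.1–25 µmol/L), triplicates, <1% DMSO, for 24 h at 37 °C, 5% CO2. MTS reagent added for 2 h, absorbance read at 490 nm. IC50 taken against untreated (100%) and 10% DMSO (0%) controls.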

Staphylococcus aureus [16] = assay: Antibacterial activity against methicillin-resistant Staphylococcus aureus H 5996/08 after 24 hrs by broth microdilution method; assay type: functional; conditions: H 5996/08, 24 h; how it was run: as §3
Enterococcus sp. = assay: Antibacterial activity against Enterococcus sp. J 14365/08 at 500 micromol/L after 24 to 48 hrs by broth microdilution method; assay type: functional, organism-based; how it was run: as §3
Staphylococcus aureus [17] = assay: Antibacterial activity against Staphylococcus aureus CCM 4516/08 after 24 hrs by broth microdilution method; assay type: functional; conditions: CCM 4516/08, 24 h; how it was run: as §3
Staphylococcus aureus [18] = assay: Antibacterial activity against Staphylococcus aureus CCM 4516/08 after 48 hrs by broth microdilution method; assay type: functional; conditions: CCM 4516/08, 48 h; how it was run: as §3
Klebsiella pneumoniae [19] = assay: Antibacterial activity against Klebsiella pneumoniae D 11750/08 at 500 micromol/L after 24 to 48 hrs by broth microdilution method; assay type: functional, organism-based; how it was run: as §3
Klebsiella pneumoniae [20] = assay: Antibacterial activity against ESBL-positive Klebsiella pneumoniae J 14368/08 at 500 micromol/L after 24 to 48 hrs by broth microdilution method; assay type: functional, organism-based; how it was run: as §3
Escherichia coli = assay: Antibacterial activity against Escherichia coli CCM 4517 at 500 micromol/L after 24 to 48 hrs by broth microdilution method; assay type: functional, organism-based; how it was run: as §3
Mycobacterium kansasii [21] = assay: Antimycobacterial activity against Mycobacterium kansasii My 235/80 after 7 days; assay type: functional; conditions: My 235/80, 168 h; how it was run: as §2
[22] = system: Trichophyton mentagrophytes; assay: Antifungal activity against Trichophyton mentagrophytes 445 after 72 hrs by broth microdilution method; assay type: functional; conditions: Trichophyton mentagrophytes, 445, 72 h
How it was run: (§4)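 Filamentous dermatophyte tested by broth microdilution in RPMI 1640 with glutamine, fluconazole as reference. Value expressed as IC50 relative to growth control. Read at 72 and 120 h.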

Mycobacterium avium [23] = assay: Antimycobacterial activity against isoniazid, rifampicin, ethambutol and ofloxacin-resistant Mycobacterium avium My 330/88 after 14 days; assay type: functional; conditions: My 330/88, 336 h; how it was run: as §2
Lichtheimia corymbifera [24] = assay: Antifungal activity against Absidia corymbifera 272 after 24 hrs by broth microdilution method; assay type: functional; conditions: Lichtheimia corymbifera, 272, 24 h; how it was run: as §1
Candida tropicalis = assay: Antifungal activity against Candida tropicalis 156 at 500 micromol/L after 24 to 48 hrs by broth microdilution method; assay type: functional, organism-based; how it was run: as §1
[25] = system: Trichophyton mentagrophytes; assay: Antifungal activity against Trichophyton mentagrophytes 445 after 120 hrs by broth microdilution method; assay type: functional; conditions: Trichophyton mentagrophytes, 445, 120 h; how it was run: as §4
Mycobacterium kansasii [26] = assay: Antimycobacterial activity against Mycobacterium kansasii 6509/96 after 21 days; assay type: functional; conditions: 6509/96, 504 h; how it was run: as §2
Trichosporon asahii [27] = assay: Antifungal activity against Trichosporon asahii 1188 after 48 hrs by broth microdilution method; assay type: functional; conditions: Trichosporon asahii, 1188, 48 h; how it was run: as §1
Aspergillus fumigatus [28] = assay: Antifungal activity against Aspergillus fumigatus 231 after 24 hrs by broth microdilution method; assay type: functional; conditions: Aspergillus fumigatus, 231, 24 h; how it was run: as §1
Trichosporon asahii [29] = assay: Antifungal activity against Trichosporon asahii 1188 after 24 hrs by broth microdilution method; assay type: functional; conditions: Trichosporon asahii, 1188, 24 h; how it was run: as §1
Mycobacterium avium [30] = assay: Antimycobacterial activity against isoniazid, rifampicin, ethambutol and ofloxacin-resistant Mycobacterium avium My 330/88 after 21 days; assay type: functional; conditions: My 330/88, 504 h; how it was run: as §2

SMILES	MIC80 (Candida albicans [1])	MIC [2]	MIC80 (Candida albicans [3])	MIC80 (Pichia kudriavzevii [4])	MIC95 (Staphylococcus aureus [5])	MIC95 [6]	MIC (Mycobacterium kansasii [7])	MIC (Mycobacterium kansasii [8])	MIC80 (Pichia kudriavzevii [9])	Activity (Nakaseomyces glabratus)	Activity (Pseudomonas aeruginosa)	MIC95 [10]	MIC50 (Lichtheimia corymbifera [11])	MIC [12]	MIC (Mycobacterium kansasii [13])	MIC (Mycobacterium kansasii [14])	MIC50 (Aspergillus fumigatus [15])	IC50 (HepG2)	MIC95 (Staphylococcus aureus [16])	Activity (Enterococcus sp.)	further results
CCOP(=O)(OCC)Oc1ccc(Cl)cc1C(=O)Nc1cccc(Br)c1	> 500 µM	4 µM (≈ 1.85 µg/mL)	> 500 µM	> 500 µM	62.5 µM (≈ 28.9 µg/mL)	15.6 µM (≈ 7.23 µg/mL)	8 µM (≈ 3.7 µg/mL)	8 µM (≈ 3.7 µg/mL)	> 500 µM	inactive	inactive	31.2 µM (≈ 14.5 µg/mL)	> 500 µM	4 µM (≈ 1.85 µg/mL)	8 µM (≈ 3.7 µg/mL)	8 µM (≈ 3.7 µg/mL)	> 500 µM	1.81 µM	31.2 µM (≈ 14.5 µg/mL)	inactive	MIC95 (Staphylococcus aureus [17]): 15.6 µM (≈ 7.23 µg/mL); MIC95 (Staphylococcus aureus [18]): 31.2 µM (≈ 14.5 µg/mL); Activity (Klebsiella pneumoniae [19]): inactive; Activity (Klebsiella pneumoniae [20]): inactive; Activity (Escherichia coli): inactive; MIC (Mycobacterium kansasii [21]): 4 µM (≈ 1.85 µg/mL); MIC50 [22]: 15.6 µM (≈ 7.23 µg/mL); MIC (Mycobacterium avium [23]): 16 µM (≈ 7.4 µg/mL); MIC50 (Lichtheimia corymbifera [24]): > 500 µM; Activity (Candida tropicalis): inactive; MIC50 [25]: 15.6 µM (≈ 7.23 µg/mL); MIC (Mycobacterium kansasii [26]): 8 µM (≈ 3.7 µg/mL); MIC80 (Trichosporon asahii [27]): > 500 µM; MIC50 (Aspergillus fumigatus [28]): > 500 µM; MIC80 (Trichosporon asahii [29]): > 500 µM; MIC (Mycobacterium avium [30]): 16 µM (≈ 7.4 µg/mL)
CCOP(=O)(OCC)Oc1ccc(Cl)cc1C(=O)Nc1cccc(C(F)(F)F)c1	> 500 µM	2 µM (≈ 0.904 µg/mL)	> 500 µM	> 500 µM	500 µM (≈ 226 µg/mL)	250 µM (≈ 113 µg/mL)	8 µM (≈ 3.61 µg/mL)	8 µM (≈ 3.61 µg/mL)	> 500 µM	inactive	inactive	> 500 µM	> 500 µM	2 µM (≈ 0.904 µg/mL)	8 µM (≈ 3.61 µg/mL)	8 µM (≈ 3.61 µg/mL)	> 500 µM	5.68 µM	500 µM (≈ 226 µg/mL)	inactive	MIC95 (Staphylococcus aureus [17]): > 500 µM; MIC95 (Staphylococcus aureus [18]): > 500 µM; Activity (Klebsiella pneumoniae [19]): inactive; Activity (Klebsiella pneumoniae [20]): inactive; Activity (Escherichia coli): inactive; MIC (Mycobacterium kansasii [21]): 8 µM (≈ 3.61 µg/mL); MIC50 [22]: > 500 µM; MIC (Mycobacterium avium [23]): 16 µM (≈ 7.23 µg/mL); MIC50 (Lichtheimia corymbifera [24]): > 500 µM; Activity (Candida tropicalis): inactive; MIC50 [25]: > 500 µM; MIC (Mycobacterium kansasii [26]): 8 µM (≈ 3.61 µg/mL); MIC80 (Trichosporon asahii [27]): > 500 µM; MIC50 (Aspergillus fumigatus [28]): > 500 µM; MIC80 (Trichosporon asahii [29]): > 500 µM; MIC (Mycobacterium avium [30]): 16 µM (≈ 7.23 µg/mL)
